Source: ChEMBL document CHEMBL1240348, “Pretreatment of epithelial cells with rifaximin alters bacterial attachment and internalization profiles” (Antimicrob Agents Chemother, 2010)
The source made the active and inactive calls.

What was measured:
Assay type in all cases: functional, cell-based
HEp-2 [1] = experiment: Effect on cytokine level in human Hep2 cells assessed as IL-15 level pretreated at 64 ug/ml for 24 hrs
How it was run: (§1)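 Confluent HEp-2 cells on chambered slides were given fresh medium containing antibiotic at 64 μg/ml, acetone diluent (64 μl), or no antibiotic. Supernatants collected 24 h later were probed on a cytokine array membrane covering GM-CSF, MIPs, MMP3, RANTES, TGF-β, IFN-γ, TNFRI/II, VCAM-1, VEGF and interleukins. Each analyte was read as detected or not detected.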

HEp-2 [2] = experiment: Effect on cytokine level in human Hep2 cells assessed as TGF-beta level pretreated at 64 ug/ml for 24 hrs; how it was run: as §1
HEp-2 [3] = experiment: Effect on cytokine level in human Hep2 cells assessed as IFN-gamma level pretreated at 64 ug/ml for 24 hrs; how it was run: as §1
HEp-2 [4] = experiment: Effect on cytokine level in human Hep2 cells assessed as absence of MIP5 pretreated at 64 ug/ml for 24 hrs; how it was run: as §1
HEp-2 [5] = experiment: Effect on cytokine level in human Hep2 cells assessed as IL-4 level pretreated at 64 ug/ml for 24 hrs; how it was run: as §1
Escherichia coli [6] = experiment: Inhibition of enteroaggregative Escherichia coli 042 adherence to human Hep2 cells pretreated at 32 ug/ml for 24 hrs by adherence assay; settings: HEp-2
How it was run: (§2)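 Confluent cells in 24-well plates, in DMEM with 10% FBS and no antibiotics, were pretreated with drug (from acetone stock) or an equal volume of acetone, then washed three times with PBS. HEp-2 received 8, 32 or 64 μg/ml; the other lines 32 or 64 μg/ml for 24 h. Cells were then infected for 3 h at 37°C (next note).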

HEp-2 [7] = experiment: Effect on cytokine level in human Hep2 cells assessed as IL-6 level pretreated at 64 ug/ml for 24 hrs; how it was run: as §1
Escherichia coli [8] = experiment: Inhibition of enteroaggregative Escherichia coli 042 adherence to human HeLa cells pretreated at 64 ug/ml for 24 hrs by adherence assay; how it was run: as §2
HEp-2 [9] = experiment: Effect on cytokine level in human Hep2 cells assessed as VEGF level pretreated at 64 ug/ml for 24 hrs; how it was run: as §1
HEp-2 [10] = experiment: Effect on cytokine level in human Hep2 cells assessed as IL-12 (p40) level pretreated at 64 ug/ml for 24 hrs; how it was run: as §1
Escherichia coli [11] = experiment: Inhibition of enteroaggregative Escherichia coli 042 adherence to human Hep2 cells pretreated at 64 ug/ml for 24 hrs by adherence assay; settings: HEp-2; how it was run: as §2
HEp-2 [12] = experiment: Effect on cytokine level in human Hep2 cells assessed as VCAM-1 level pretreated at 64 ug/ml for 24 hrs; how it was run: as §1
HEp-2 [13] = experiment: Effect on cytokine level in human Hep2 cells assessed as MIP5 level pretreated at 64 ug/ml for 24 hrs; how it was run: as §1
HEp-2 [14] = experiment: Effect on cytokine level in human Hep2 cells assessed as RANTES level pretreated at 64 ug/ml for 24 hrs; how it was run: as §1
Escherichia coli [15] = experiment: Inhibition of enteroaggregative Escherichia coli 042 adherence to human Hep2 cells using cell supernatants from pretreated at 64 ug/ml for 24 hrs by adherence assay; settings: HEp-2
How it was run: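 Confluent HEp-2 cells were grown 24 h in medium with 64 μg/ml antibiotic, acetone, or nothing. The conditioned medium was dialyzed against PBS (6–8 kDa cutoff, four changes of at least 6 h each, 4°C). EAEC (7 × 10^6/ml) was mixed 1:1 with dialyzed medium and added to untreated HEp-2 slides or cell-free chambers for 3 h, then stained and examined microscopically.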

Escherichia coli [16] = experiment: Inhibition of enteroaggregative Escherichia coli 042 adherence to human A549 cells pretreated at 64 ug/ml for 24 hrs by adherence assay; how it was run: as §2
HEp-2 [17] = experiment: Effect on cytokine level in human Hep2 cells assessed as GM-CSF level pretreated at 64 ug/ml for 24 hrs; how it was run: as §1
HEp-2 [18] = experiment: Effect on cytokine level in human Hep2 cells assessed as MIP4 level pretreated at 64 ug/ml for 24 hrs; how it was run: as §1
HEp-2 [19] = experiment: Effect on cytokine level in human Hep2 cells assessed as IL-8 level pretreated at 64 ug/ml for 24 hrs; how it was run: as §1
Escherichia coli [20] = experiment: Inhibition of enteroaggregative Escherichia coli 042 adherence to human HCT-8 cells pretreated at 64 ug/ml for 24 hrs by adherence assay; how it was run: as §2
HEp-2 [21] = experiment: Effect on cytokine level in human Hep2 cells assessed as TNFRI level pretreated at 64 ug/ml for 24 hrs; how it was run: as §1
HEp-2 [22] = experiment: Effect on cytokine level in human Hep2 cells assessed as MMP3 level pretreated at 64 ug/ml for 24 hrs; how it was run: as §1
HEp-2 [23] = experiment: Effect on cytokine level in human Hep2 cells assessed as TNFR2 level pretreated at 64 ug/ml for 24 hrs; how it was run: as §1
Escherichia coli [24] = experiment: Inhibition of enteroaggregative Escherichia coli 042 adherence to human Hep2 cells pretreated by adherence assay; settings: HEp-2
How it was run: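 HEp-2 monolayers, confluent unless otherwise specified, in chambered slides were exposed to antibiotic or controls for 4, 8, 16, 18 or 24 h, then washed three times with PBS. EAEC O42 (7 × 10^6 to 1 × 10^7 in DMEM, 10% FBS, 1% D-mannose) was added for 3 h at 37°C. Attachment was assessed microscopically after Wright-Giemsa staining.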

CO[C@H]1/C=C/O[C@@]2(C)Oc3c(C)c(O)c4c(O)c(c5c(nc6cc(C)ccn65)c4c3C2=O)NC(=O)/C(C)=C\C=C\[C@H](C)[C@H](O)[C@@H](C)[C@@H](O)[C@@H](C)[C@H](OC(C)=O)[C@@H]1C
Activity (HEp-2 [1]): Active | Activity (HEp-2 [2]): Active | Activity (HEp-2 [3]): Active | Activity (HEp-2 [4]): Active | Activity (HEp-2 [5]): Active | inhibition (Escherichia coli [6]): Active | Activity (HEp-2 [7]): Active | inhibition (Escherichia coli [8]): Active | Activity (HEp-2 [9]): Active | Activity (HEp-2 [10]): Active | inhibition (Escherichia coli [11]): Active | Activity (HEp-2 [12]): Active | Activity (HEp-2 [13]): Active | Activity (HEp-2 [14]): Active | inhibition (Escherichia coli [15]): inactive | inhibition (Escherichia coli [16]): Active | Activity (HEp-2 [17]): Active | Activity (HEp-2 [18]): Active | Activity (HEp-2 [19]): Active | inhibition (Escherichia coli [20]): inactive | Activity (HEp-2 [21]): Active | Activity (HEp-2 [22]): Active | Activity (HEp-2 [23]): Active

CO[C@H]1/C=C/O[C@@]2(C)Oc3c(C)c(O)c4c(O)c(c(/C=N/N5CCN(C)CC5)c(O)c4c3C2=O)NC(=O)/C(C)=C\C=C\[C@H](C)[C@H](O)[C@@H](C)[C@@H](O)[C@@H](C)[C@H](OC(C)=O)[C@@H]1C
inhibition (Escherichia coli [24]): Active
